In ChEMBL document CHEMBL4190394, “Discovery of Novel Pazopanib-Based HDAC and VEGFR Dual Inhibitors Targeting Cancer Epigenetics and Angiogenesis Simultaneously” (J Med Chem, 2018):
Values belong to the compound of their own block, whether it stands above or below them. Activity calls are given as the source filed them. No cut-off for these calls is given here.

Columns and labels:
HT-29 [1] = assay: Antiproliferative activity against human HT-29 cells after 72 hrs by MTT assay; assay type: functional, cell-based; conditions: HT-29, 72 h
MDA-MB-231 = assay: Antiproliferative activity against human MDA-MB-231 cells after 72 hrs by MTT assay; assay type: functional, cell-based; conditions: MDA-MB-231, 72 h
HUVEC [2] = assay: Cytotoxicity activity against HUVEC after 72 hrs by MTT assay; assay type: cell-based; conditions: Homo sapiens
Summary of the method: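 HUVECs kept in RPMI1640 with 10% FBS at 37 °C, 5% CO2. Cells seeded the day before, grown 12 h, then exposed to a range of compound concentrations for 72 h. Then 0.5% MTT added for 4 h, formazan dissolved in DMSO, and absorbance read at 570 nm.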

[3] = target: Macrophage colony-stimulating factor 1 receptor (Homo sapiens, UniProt P07333); assay: Inhibition of C-fms (unknown origin) after 40 mins by kinase-Glo assay
Macrophage colony-stimulating factor 1 receptor, sequence (P07333 whole entry): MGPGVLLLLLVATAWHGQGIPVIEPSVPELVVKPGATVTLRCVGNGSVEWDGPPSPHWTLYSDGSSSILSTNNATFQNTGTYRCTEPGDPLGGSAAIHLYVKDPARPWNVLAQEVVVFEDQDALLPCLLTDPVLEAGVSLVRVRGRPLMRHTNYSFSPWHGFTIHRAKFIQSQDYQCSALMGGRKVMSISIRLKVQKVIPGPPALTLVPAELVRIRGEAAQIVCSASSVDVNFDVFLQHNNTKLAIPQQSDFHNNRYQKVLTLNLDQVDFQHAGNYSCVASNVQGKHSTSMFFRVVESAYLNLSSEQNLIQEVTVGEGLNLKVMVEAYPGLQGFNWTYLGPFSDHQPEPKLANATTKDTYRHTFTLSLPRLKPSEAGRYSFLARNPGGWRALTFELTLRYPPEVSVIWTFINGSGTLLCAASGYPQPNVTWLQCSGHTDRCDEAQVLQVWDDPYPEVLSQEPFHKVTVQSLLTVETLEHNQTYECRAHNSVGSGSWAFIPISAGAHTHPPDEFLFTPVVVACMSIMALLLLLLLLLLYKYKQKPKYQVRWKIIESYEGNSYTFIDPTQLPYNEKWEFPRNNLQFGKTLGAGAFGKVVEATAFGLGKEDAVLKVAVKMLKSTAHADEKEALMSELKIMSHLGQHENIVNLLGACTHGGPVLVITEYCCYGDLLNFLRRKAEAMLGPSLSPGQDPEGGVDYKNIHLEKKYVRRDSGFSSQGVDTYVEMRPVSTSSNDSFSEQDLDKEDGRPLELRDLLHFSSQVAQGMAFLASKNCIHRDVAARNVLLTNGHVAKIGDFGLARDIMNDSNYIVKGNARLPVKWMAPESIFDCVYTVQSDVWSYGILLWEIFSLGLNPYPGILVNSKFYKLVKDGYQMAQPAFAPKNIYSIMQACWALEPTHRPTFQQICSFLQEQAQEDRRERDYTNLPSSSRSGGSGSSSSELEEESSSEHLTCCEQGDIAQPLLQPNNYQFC

KG-1 = assay: Antiproliferative activity against human KG1 cells after 72 hrs by MTT assay; assay type: functional, cell-based; conditions: KG-1, 72 h
HT-1080 = assay: Antiproliferative activity against human HT1080 cells after 72 hrs by MTT assay; assay type: functional, cell-based; conditions: HT-1080, 72 h
[4] = target: Protein deacetylase HDAC6 (Homo sapiens, UniProt Q9UBN7); assay: Inhibition of HDAC6 (unknown origin) using fluorogenic Boc-Lys(acetyl)-AMC as substrate preincubated for 5 mins followed by substrate addition measured after 30 mins by fluorescence-based assay
K562 = assay: Antiproliferative activity against human K562 cells after 72 hrs by MTT assay; assay type: functional, cell-based; conditions: K562, 72 h
[5] = target: Platelet-derived growth factor receptor beta (Homo sapiens, UniProt P09619); assay: Inhibition of PDGFRbeta (unknown origin) after 40 mins by kinase-Glo assay
Platelet-derived growth factor receptor beta, sequence (P09619 whole entry): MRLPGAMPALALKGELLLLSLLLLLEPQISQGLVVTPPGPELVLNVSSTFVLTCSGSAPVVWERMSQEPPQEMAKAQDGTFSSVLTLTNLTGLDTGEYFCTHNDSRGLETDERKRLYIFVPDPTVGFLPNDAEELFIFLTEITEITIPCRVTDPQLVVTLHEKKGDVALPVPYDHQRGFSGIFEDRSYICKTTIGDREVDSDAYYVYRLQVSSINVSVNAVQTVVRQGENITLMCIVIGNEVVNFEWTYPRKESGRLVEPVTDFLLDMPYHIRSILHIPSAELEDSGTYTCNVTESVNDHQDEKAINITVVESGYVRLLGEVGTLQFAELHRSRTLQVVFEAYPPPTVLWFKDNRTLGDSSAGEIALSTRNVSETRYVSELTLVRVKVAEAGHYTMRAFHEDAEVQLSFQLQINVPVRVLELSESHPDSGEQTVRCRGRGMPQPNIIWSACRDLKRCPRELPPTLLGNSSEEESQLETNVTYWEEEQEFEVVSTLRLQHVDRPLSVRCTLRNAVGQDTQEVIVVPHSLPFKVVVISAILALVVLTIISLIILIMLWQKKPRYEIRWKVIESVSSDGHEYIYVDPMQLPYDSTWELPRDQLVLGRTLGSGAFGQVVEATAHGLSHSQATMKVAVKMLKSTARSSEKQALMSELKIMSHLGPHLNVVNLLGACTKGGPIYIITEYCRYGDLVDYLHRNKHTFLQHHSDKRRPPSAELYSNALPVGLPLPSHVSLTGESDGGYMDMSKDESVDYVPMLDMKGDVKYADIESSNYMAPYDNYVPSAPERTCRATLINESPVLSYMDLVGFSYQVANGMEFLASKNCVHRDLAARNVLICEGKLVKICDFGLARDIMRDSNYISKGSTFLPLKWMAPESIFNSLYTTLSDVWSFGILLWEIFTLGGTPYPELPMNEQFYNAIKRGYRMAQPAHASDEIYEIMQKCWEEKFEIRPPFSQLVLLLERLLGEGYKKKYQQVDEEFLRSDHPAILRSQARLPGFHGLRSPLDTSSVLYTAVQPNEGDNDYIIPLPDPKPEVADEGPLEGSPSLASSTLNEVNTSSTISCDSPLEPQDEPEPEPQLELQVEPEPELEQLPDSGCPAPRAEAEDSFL
Summary of the method: (§1)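 Kinase-Glo luminescent assay run by a contract lab. Compound, kinase, substrate and ATP diluted in kinase buffer and incubated 40 min at room temperature. IC50 obtained by nonlinear regression of normalized dose–response.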

[6] = target: Vascular endothelial growth factor receptor 1 (Homo sapiens, UniProt P17948); assay: Inhibition of VEGFR-1 (unknown origin) after 40 mins by kinase-Glo assay; summary of the method: as §1
[7] = target: Histone deacetylase 1/2/3 (Homo sapiens) (UniProt Q13547+O15379+Q92769); conditions: HeLa, at 100 nM
MOLT-4 = assay: Antiproliferative activity against human MOLT4 cells after 72 hrs by MTT assay; assay type: functional, cell-based; conditions: MOLT-4, 72 h
Thoracic aorta = assay: Antiangiogenic activity in Sprague-Dawley rat thoracic aorta ring assessed as reduction in micro-vessel growth at 5 uM treated every day for 6 days by matrigel-based inverted microscopic analysis relative to control; assay type: functional, tissue-based
Summary of the method: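 Aortas taken from 4–6-week-old Sprague–Dawley rats, cut into 1-mm rings and embedded in Matrigel. Rings held 30 min at 37 °C, 5% CO2, then treated daily for 6 days with compound or 0.5% DMSO vehicle. Microvessel outgrowth photographed on day 7 at ×200. Three independent experiments.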

AGS = assay: Antiproliferative activity against human AGS cells after 72 hrs by MTT assay; assay type: functional, cell-based
[8] = target: Fibroblast growth factor receptor 1 (Homo sapiens, UniProt P11362); assay: Inhibition of FGFR1 (unknown origin) after 40 mins by kinase-Glo assay
ACHN = assay: Antiproliferative activity against human ACHN cells after 72 hrs by MTT assay; assay type: functional, cell-based
HEL = assay: Antiproliferative activity against human HEL cells after 72 hrs by MTT assay; assay type: functional, cell-based
[9] = target: Mast/stem cell growth factor receptor Kit (Homo sapiens, UniProt P10721); assay: Inhibition of C-kit (unknown origin) after 40 mins by kinase-Glo assay; summary of the method: as §1
Mast/stem cell growth factor receptor Kit, sequence (P10721 whole entry): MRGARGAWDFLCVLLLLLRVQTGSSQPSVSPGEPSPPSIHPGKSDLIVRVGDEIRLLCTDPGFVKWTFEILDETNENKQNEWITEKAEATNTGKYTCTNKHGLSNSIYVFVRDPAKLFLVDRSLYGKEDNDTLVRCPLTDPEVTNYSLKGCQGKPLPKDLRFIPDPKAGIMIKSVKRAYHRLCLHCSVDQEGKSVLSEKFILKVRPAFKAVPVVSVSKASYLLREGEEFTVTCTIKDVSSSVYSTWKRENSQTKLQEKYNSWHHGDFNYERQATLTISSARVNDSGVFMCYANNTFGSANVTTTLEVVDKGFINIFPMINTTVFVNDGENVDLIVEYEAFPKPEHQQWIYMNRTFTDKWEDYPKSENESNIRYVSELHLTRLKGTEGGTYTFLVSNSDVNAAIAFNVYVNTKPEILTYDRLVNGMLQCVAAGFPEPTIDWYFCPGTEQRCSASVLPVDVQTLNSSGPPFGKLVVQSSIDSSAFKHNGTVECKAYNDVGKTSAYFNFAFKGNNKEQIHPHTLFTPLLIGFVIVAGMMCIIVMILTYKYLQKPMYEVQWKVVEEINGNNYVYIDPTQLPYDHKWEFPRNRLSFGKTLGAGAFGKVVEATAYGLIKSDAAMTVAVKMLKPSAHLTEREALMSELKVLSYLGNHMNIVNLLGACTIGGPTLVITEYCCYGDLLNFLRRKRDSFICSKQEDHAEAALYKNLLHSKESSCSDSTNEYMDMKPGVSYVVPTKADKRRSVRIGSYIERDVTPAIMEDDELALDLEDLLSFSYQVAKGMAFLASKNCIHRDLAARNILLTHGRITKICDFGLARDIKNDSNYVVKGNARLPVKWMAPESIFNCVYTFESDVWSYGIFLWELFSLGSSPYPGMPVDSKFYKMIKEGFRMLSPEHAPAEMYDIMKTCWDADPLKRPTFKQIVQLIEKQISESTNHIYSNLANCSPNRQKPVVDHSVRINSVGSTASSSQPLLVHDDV

PC-3 = assay: Antiproliferative activity against human PC3 cells after 72 hrs by MTT assay; assay type: functional, cell-based; conditions: PC-3, 72 h
HUVEC [10] = assay: Antiangiogenic activity in human HUVEC cells assessed as reduction in capillary-like tubular network formation at 0.1 uM after 6 hrs by phase-contrast microscopy; assay type: functional, cell-based
Summary of the method: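 HUVECs trypsinized and seeded at 40000/well on Matrigel polymerized 0.5 h at 37 °C. Cells held 6 h at 37 °C in M199 with 5% FBS, with compound or DMSO. Tube formation viewed and photographed by phase-contrast microscopy at 200 magnification. Three independent experiments.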

Histone deacetylase 2 = Histone deacetylase 2 (Homo sapiens, UniProt Q92769)
[11] = target: Vascular endothelial growth factor receptor 3 (Homo sapiens, UniProt P35916); assay: Inhibition of VEGFR-3 (unknown origin) after 40 mins by kinase-Glo assay
[12] = target: T1, Vascular endothelial growth factor receptor 2 (Homo sapiens, UniProt P35968); assay: Inhibition of VEGF-stimulated VEGFR2 phosphorylation in human HUVEC cells at 100 nM preincubated for 2 hrs followed by VEGF stimulation by Western blot analysis; assay type: cell-based
T1 sequence (P35968 whole entry): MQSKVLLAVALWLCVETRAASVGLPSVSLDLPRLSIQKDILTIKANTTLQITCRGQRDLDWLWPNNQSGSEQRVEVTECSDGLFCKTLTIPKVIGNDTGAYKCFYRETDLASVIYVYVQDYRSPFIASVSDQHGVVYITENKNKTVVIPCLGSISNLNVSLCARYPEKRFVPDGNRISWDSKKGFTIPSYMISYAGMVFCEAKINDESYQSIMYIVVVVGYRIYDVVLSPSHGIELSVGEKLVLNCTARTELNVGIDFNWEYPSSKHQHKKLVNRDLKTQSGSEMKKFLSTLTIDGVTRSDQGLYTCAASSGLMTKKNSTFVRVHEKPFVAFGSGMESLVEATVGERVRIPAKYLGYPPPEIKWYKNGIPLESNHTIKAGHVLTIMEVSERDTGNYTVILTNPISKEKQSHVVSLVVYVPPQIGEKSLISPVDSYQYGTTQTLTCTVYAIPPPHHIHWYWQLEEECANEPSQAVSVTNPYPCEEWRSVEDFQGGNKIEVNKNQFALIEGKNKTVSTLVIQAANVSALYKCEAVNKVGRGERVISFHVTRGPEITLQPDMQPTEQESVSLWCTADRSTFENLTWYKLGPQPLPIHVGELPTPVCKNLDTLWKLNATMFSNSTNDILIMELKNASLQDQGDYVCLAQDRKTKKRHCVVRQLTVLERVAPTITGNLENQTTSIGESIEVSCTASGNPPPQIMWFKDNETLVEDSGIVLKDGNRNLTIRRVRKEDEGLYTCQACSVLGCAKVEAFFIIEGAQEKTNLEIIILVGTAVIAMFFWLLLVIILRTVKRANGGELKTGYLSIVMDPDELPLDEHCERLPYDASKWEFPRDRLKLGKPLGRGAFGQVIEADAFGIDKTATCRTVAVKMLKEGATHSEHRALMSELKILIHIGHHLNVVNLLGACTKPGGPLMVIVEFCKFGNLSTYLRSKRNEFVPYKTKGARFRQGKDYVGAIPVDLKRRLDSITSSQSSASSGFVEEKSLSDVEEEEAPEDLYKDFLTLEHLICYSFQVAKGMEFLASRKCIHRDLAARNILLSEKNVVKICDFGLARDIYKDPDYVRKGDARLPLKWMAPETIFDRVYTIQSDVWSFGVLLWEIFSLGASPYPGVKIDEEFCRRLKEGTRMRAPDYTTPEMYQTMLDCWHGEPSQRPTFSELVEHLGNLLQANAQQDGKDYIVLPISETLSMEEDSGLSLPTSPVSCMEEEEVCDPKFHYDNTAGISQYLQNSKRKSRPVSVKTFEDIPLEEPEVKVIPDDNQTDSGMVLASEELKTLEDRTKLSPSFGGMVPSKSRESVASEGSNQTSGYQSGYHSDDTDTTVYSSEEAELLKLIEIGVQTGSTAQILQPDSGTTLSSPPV
Summary of the method: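 HUVECs pretreated 2 h with compound or DMSO, then stimulated with VEGF (50 ng/ml). Cells lysed in ice-cold RIPA and protein measured by BCA. Lysates run on SDS-PAGE and immunoblotted for phospho-VEGFR-2, with total VEGFR-2 as loading control. Detection by ECL.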

Histone deacetylase 8 = Histone deacetylase 8 (Homo sapiens, UniProt Q9BY41); assay: Inhibition of HDAC8 (unknown origin) using fluorogenic Boc-Lys(trifluoroacetyl)-AMC as substrate preincubated for 5 mins followed by substrate addition measured after 30 mins by fluorescence-based assay
Histone deacetylase 8, sequence (Q9BY41 whole entry): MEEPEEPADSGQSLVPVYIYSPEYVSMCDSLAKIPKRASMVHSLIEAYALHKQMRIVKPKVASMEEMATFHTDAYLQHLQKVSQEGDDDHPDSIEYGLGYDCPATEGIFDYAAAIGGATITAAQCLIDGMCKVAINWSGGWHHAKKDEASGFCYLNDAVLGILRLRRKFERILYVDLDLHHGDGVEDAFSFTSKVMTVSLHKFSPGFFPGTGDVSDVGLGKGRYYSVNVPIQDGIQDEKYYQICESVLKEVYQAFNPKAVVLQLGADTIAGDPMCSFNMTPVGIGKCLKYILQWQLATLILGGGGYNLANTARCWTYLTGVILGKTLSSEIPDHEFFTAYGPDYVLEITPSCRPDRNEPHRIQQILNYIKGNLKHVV

[13] = target: T1, Vascular endothelial growth factor receptor 2; assay: Inhibition of VEGFR-2 (unknown origin) at 0.2 uM after 40 mins by kinase-Glo assay relative to control
Summary of the method: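 VEGFR-2 tested at a single 200 nM concentration in a Kinase-Glo assay. Compound, kinase, substrate and ATP incubated 40 min at room temperature, then Kinase-Glo reagent added for 15 min and luminescence read. Inhibition rate reported. Replicates n ≥ 2.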

Histone deacetylase = assay type: protein assay, Homo sapiens
[14] = target: T1, Vascular endothelial growth factor receptor 2; assay: Inhibition of VEGFR-2 (unknown origin) after 40 mins by kinase-Glo assay; summary of the method: as §1
HeLa = assay: Antiproliferative activity against human HeLa cells after 72 hrs by MTT assay; assay type: functional, cell-based
HT-29 [15] = assay: Antitumor activity against human HT-29 cells xenografted in BALB/c nu mouse assessed as tumor growth level at 100 mg/kg, po administered for 25 consecutive days measured every 3 days during compound dosing relative to control; assay type: functional
Summary of the method: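 HT-29 cells (1×10^7) implanted s.c. in right flank of male BALB/c-nu mice aged 5–6 weeks. At about 100 mm³ (day 10), mice randomized 6 per group and dosed orally for 25 consecutive days. Controls received PBS with 5% DMSO. T/C is mean RTV (Vt/V0) treated over control. TGI taken from final tumor weights. Student's two-tailed t test.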

IC50 (HT-29 [1]): 2510 nM
IC50 (MDA-MB-231): 2960 nM
IC50 [3]: 581 nM
IC50 (HT-1080): 1970 nM
IC50 [4]: 72 nM
IC50 (K562): 990 nM
IC50 [5]: 111 nM
IC50 [6]: 35 nM
inhibition [7]: Active
IC50 (MOLT-4): 310 nM
IC50 (AGS): 4440 nM
IC50 [8]: 409 nM
IC50 (ACHN): > 5000 nM
IC50 [9]: 163 nM
IC50 (PC-3): 1690 nM
IC50 (Histone deacetylase 2): 380 nM
IC50 [11]: 113 nM
inhibition [12]: Active
IC50 (Histone deacetylase 8): 1660 nM
inhibition [13]: 93%
IC50 (Histone deacetylase): 3.3 nM
IC50 [14]: 46 nM
IC50 (HeLa): 4360 nM
Structure (SMILES): Cc1c2ccc(N(C)c3ccnc(Nc4ccc(C(=O)NCCCCCCC(=O)NO)cc4)n3)cc2nn1C
IC50 (HUVEC [2]): 21100 nM
IC50 (KG-1): 1600 nM
Activity (Thoracic aorta): Active
IC50 (HEL): 2800 nM
Activity (HUVEC [10]): Active

inhibition [12]: inactive
Structure (SMILES): O=C(CCCCCCC(=O)Nc1ccccc1)NO [VORINOSTAT]
T/C (HT-29 [15]): 66%
